Calls of active or inactive are those of the source. No cut-off for these calls is given here.
Tests used:
[1] = tested on: Trypanosoma brucei brucei; assay: Antitrypanocidal activity against bloodstream forms of Trypanosoma brucei brucei Lister 427 after 6 hrs by time-kill assay; type: functional, organism-based
[2] = tested on: Trypanosoma brucei brucei; assay: Antitrypanocidal activity against Trypanosoma brucei brucei Lister 427 infected in ICR mouse assessed as reduction in parasitemia at 30 mg/kg, ip qd administered 24 hrs post infection for 4 consecutive days; type: functional, organism-based; parameters: dose 30 mg/kg
Mus musculus [3] = assay: Toxicity in ICR mouse assessed as transient clinical signs at 30 mg/kg, ip; type: organism-based; parameters: dose 30 mg/kg, route intraperitoneal; settings: in vivo
Mus musculus [4] = assay: Toxicity in ICR mouse assessed as fatality at 100 mg/kg, ip; type: organism-based; parameters: dose 100 mg/kg, route intraperitoneal; settings: in vivo
Method in brief: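 Maximum tolerated dose study in mice at 10, 30 and 100 mg/kg, scoring clinical signs and fatality.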

Mus musculus [5] = assay: Toxicity in ICR mouse assessed as clinical signs at 10 mg/kg, ip; type: organism-based; parameters: dose 10 mg/kg, route intraperitoneal; settings: in vivo

## N#Cc1c[nH]c2nc(N)nc(N)c12
[1]
  Activity: inactive

## Cc1ccc(C(C[N+](=O)[O-])c2c(N)nc(N)[nH]c2=O)cc1 (stereo unspecified)
[1]
  Activity: inactive

## Nc1nc(N)c(C(C[N+](=O)[O-])c2ccccc2)c(=O)[nH]1 (stereo unspecified)
[1]
  Activity: inactive

## CC(C)Oc1nc(N)nc(N)c1C(C[N+](=O)[O-])c1ccc(F)cc1 (stereo unspecified)
[1]
  Activity: inactive

## Nc1nc2[nH]c(-c3ccc(CCCN4CCOCC4)cc3)c(-c3ccccc3)c2c(=O)[nH]1
[1]
  Activity: inactive

## Nc1nc2[nH]c(-c3ccccc3)c(-c3ccccc3)c2c(=O)[nH]1
[1]
  Activity: inactive

## COc1nc(N)nc2[nH]cc(C#N)c12
[1]
  Activity: inactive

## Nc1nc2[nH]c(-c3ccc(F)cc3)c(-c3ccccc3)c2c(=O)[nH]1
[1]
  Activity: inactive

## Nc1nc(N)c(C(C[N+](=O)[O-])c2ccc(F)cc2)c(N)n1 (stereo unspecified)
[1]
  Activity: inactive

## Nc1nc(N)c2c(-c3ccccc3)c(-c3ccc(F)cc3)[nH]c2n1
[2]
  Activity: Active
Mus musculus [3]
  Activity: Toxic
Mus musculus [4]
  Activity: Toxic
[1]
  Activity: inactive
Mus musculus [5]
  Activity: Non-toxic

## Nc1nc(N)c(C(CCc2ccccc2)C[N+](=O)[O-])c(=O)[nH]1 (stereo unspecified)
[1]
  Activity: inactive

## N#Cc1c[nH]c2nc(N)nc(N3CCSCC3)c12
[1]
  Activity: inactive

## N#Cc1c(-c2cccc(C=O)c2)[nH]c2nc(N)nc(N)c12
[1]
  Activity: inactive

## Nc1nc(N)c2c(-c3ccccc3)c(-c3ccccc3)[nH]c2n1
[1]
  Activity: inactive

## Nc1nc2[nH]cc(CCc3ccccc3)c2c(=O)[nH]1
[1]
  Activity: inactive

## Nc1nc(N)c(C(C[N+](=O)[O-])c2ccc(F)cc2)c(NC2CCCCC2)n1 (stereo unspecified)
[1]
  Activity: inactive

## Nc1nc(N2CCSCC2)c2cc[nH]c2n1
[1]
  Activity: inactive

## Cc1ccc(C(C[N+](=O)[O-])c2c(N)nc(N)nc2N)cc1 (stereo unspecified)
[1]
  Activity: inactive

## Nc1nc(N)c(C(C[N+](=O)[O-])c2ccc(F)cc2)c(=O)[nH]1 (stereo unspecified)
[1]
  Activity: inactive

## Nc1nc(N)c(C(CCc2ccccc2)C[N+](=O)[O-])c(N)n1 (stereo unspecified)
[1]
  Activity: inactive

## CC(C)COc1nc(N)nc(N)c1C(C[N+](=O)[O-])c1ccc(F)cc1 (stereo unspecified)
[1]
  Activity: inactive

## Nc1nc(N)c(C(C[N+](=O)[O-])c2ccccc2)c(N)n1 (stereo unspecified)
[1]
  Activity: inactive

From ChEMBL document CHEMBL3351984, “Structure-based design and synthesis of antiparasitic pyrrolopyrimidines targeting pteridine reductase 1” (J Med Chem, 2014)
